High-throughput results: PubChem BioAssay, Johns Hopkins Ion Channel Center
MrgX1 antag – antagonists of human MrgX1 receptor, primary screen, HEK293 cells, Fluo-4 calcium flux | B-score at 10 µM | 310,000 tested, 1.3% active | AID 588676, 2011 | Mas-related G-protein coupled receptor member X1 (Homo sapiens), Q96LB2 | BAM8-22 antagonism; hits give low values;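 active = calcium-response B-score plate-corrected more than 3 library SD below zero, starting fluorescence within 5 deviations, no agonist response on first addition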;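 note: peak minus trough fluorescence over baseline after final BAM8-22 challenge near maximal dose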
Target sequence (Q96LB2 whole entry, looked up): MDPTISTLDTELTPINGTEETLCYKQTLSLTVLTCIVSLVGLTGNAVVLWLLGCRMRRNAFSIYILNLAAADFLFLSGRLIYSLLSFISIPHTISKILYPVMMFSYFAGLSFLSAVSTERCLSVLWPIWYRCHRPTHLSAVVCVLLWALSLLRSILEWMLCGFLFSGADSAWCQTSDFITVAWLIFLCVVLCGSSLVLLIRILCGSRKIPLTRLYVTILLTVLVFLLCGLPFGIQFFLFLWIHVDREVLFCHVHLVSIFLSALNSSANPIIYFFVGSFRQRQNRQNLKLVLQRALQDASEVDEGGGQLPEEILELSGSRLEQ
MrgX1 ag – agonists of human MrgX1 receptor, primary screen, HEK293 cells, Fluo-4 calcium flux | Mas-related G-protein coupled receptor member X1 (Homo sapiens), Q96LB2 | Fluo-4 calcium fluorescence, agonist mode; hits give high values | B-score at 10 µM | 310,000 tested, 0.44% active;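 active = calcium response B-score plate-corrected fluorescence ratio at least 3 library SD, with starting fluorescence B-score inside 5 SD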
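Test system: HEK293 cells stably expressing human MrgX1 receptor; Input: fifteen thousand cells per well; Dosing: compound delivered in addition one of three; Schedule: overnight seeding, then 1 h dark dye loading; Technique: Fluo-4 NW calcium fluorescence; Measure: B-scored fluorescence response ratio; Controls: positive and negative controls per plate.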
RGS4 block – RGS4 inhibitors, primary screen, cell-based, HEK293 M3R inducible RGS4, calcium flux; AID 463165, 2010; Fluo-4 calcium flux; hits give high values; triggered by carbachol at its EC20; Regulator of G-protein signaling 4 (Homo sapiens), P49798; 310,000 tested, 0.45% active; B-score at 10 µM;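 active = B-score, a plate-corrected calcium signal, over three deviations above library mean, with baseline fluorescence within five deviations of library mean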;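 note: RGS4 expression induced by doxycycline in cells with stable M3 receptor; B-score is computed from the integrated fluorescence ratio over baseline after carbachol; higher B-score means a larger calcium signal and so more RGS4 inhibition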
Target sequence (P49798 whole entry, looked up): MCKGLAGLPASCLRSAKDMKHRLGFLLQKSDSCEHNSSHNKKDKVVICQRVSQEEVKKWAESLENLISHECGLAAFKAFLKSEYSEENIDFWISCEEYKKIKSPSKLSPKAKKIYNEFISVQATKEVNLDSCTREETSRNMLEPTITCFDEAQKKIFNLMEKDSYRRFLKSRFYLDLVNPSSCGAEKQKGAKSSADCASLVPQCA
MrgX1 PAM – positive allosteric modulators of MrgX1, primary screen, HEK293 cells, Fluo-4 calcium flux | AID 588675, 2011 | FDSS; hits give high values | Mas-related G-protein coupled receptor member X1 (Homo sapiens), Q96LB2 | B-score at 10 µM | 310,000 tested, 0.63% active;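 active = plate-corrected calcium response at least 3 library SD above typical, normal starting fluorescence, not activating the receptor alone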;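 note: compound read alongside a low EC10 to EC30 dose of BAM8-22 agonist; peak minus trough fluorescence over baseline measured at the second addition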
RGS4 pot – RGS4 potentiators or activators, primary screen, cell-based, HEK293 M3R inducible RGS4, calcium flux; carbachol calcium flux Fluo4; hits give low values; B-score at 10 µM; 310,000 tested, 0.92% active; AID 463111, 2010;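 active = B-score of the integrated calcium signal more than 4 SD below the library mean, with starting fluorescence not abnormally high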;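 note: negative B-score means reduced calcium response which marks RGS4 activation or potentiation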
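Material: M3R-expressing HEK293 line, RGS4 induced by doxycycline | Schedule: Overnight RGS4 induction, 30 min dye load 37 °C, 20 min compound RT | Measured by: Fluo4 fluorescence kinetic imaging of calcium | Read-out: Integrated calcium ratio converted to B score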
MrgX1 antag conf – MrgX1 receptor antagonists, duplicate retest, confirmation, HEK293 cells, Fluo-4 calcium flux | shares compounds with MrgX1 antag | BAM8-22 calcium flux; hits give low values | remaining BAM8-22 calcium response % of control (hits give low values), % at 10 µM | 2,300 tested, 19% active;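 active = remaining agonist calcium response no higher than 100% minus 3 SD of agonist-only control wells, with starting fluorescence near control levels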;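 note: agonist BAM8-22 given at a near maximal EC90 to ECmax level; peak minus minimum fluorescence divided by baseline after agonist addition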
HEK293 Ca flux – nonspecific calcium signal in parental HEK293, confirmation, counter-screen for MrgX1 antagonist project, parental HEK293 cells, Fluo-4 calcium flux; shares compounds with MrgX1 antag; Fluo-4 calcium fluorescence, FDSS; fluorescence ratio F(max-min)/F0 at 10 µM; 4,000 tested, 2% active; AID 624111, 2012;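 active = duplicate-averaged calcium fluorescence ratio at least three times the standard deviation of buffer wells, a nonspecific response in parental cells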
HEK293 Ca counter – calcium response in parental HEK293 cells, primary screen, counter-screen for MrgX1 allosteric activator project, cell-based, Fluo-4 calcium flux, duplicate; shares compounds with MrgX1 antag; fluorescence ratio F(max-min)/F0 at 10 µM; Fluo-4 fluorescence ratio; hits give high values; 4,000 tested, 0.4% active;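 active = calcium fluorescence ratio, averaged over duplicates, at least 3 SD of the buffer-well ratio, meaning a nonspecific response in receptor-free cells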;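 note: untransfected parental HEK293 lacking MrgX1 used as counterscreen for MrgX1 allosteric activators; fluorescence change taken during the second addition on a kinetic imager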
HEK293 Ca cntr2 – calcium response in parental HEK293 cells, primary screen, counter-screen for MrgX1 agonist project, cell-based, Fluo-4 calcium flux, duplicate, agonist mode. shares compounds with MrgX1 antag. Fluo-4 calcium fluorescence (FDSS); hits give high values. fluorescence ratio F(max-min)/F0 at 10 µM. 4,000 tested, 8.7% active. AID 624115, 2012;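 active = calcium fluorescence ratio at least three times the spread of buffer wells, meaning a non-specific response in parental cells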
Hits are given with their value; n = inactive; x = no result given. Sampled rows, rich in hits. Any-hit rate of the full collection: about 3.5%.

SMILES	MrgX1 antag	MrgX1 ag	RGS4 block	MrgX1 PAM	RGS4 pot	MrgX1 antag conf	HEK293 Ca flux	HEK293 Ca counter	HEK293 Ca cntr2
Cc1nnc(SCC(=O)NC(=O)NC(C)(C)C)s1	-5.6	n	n	n	n	n	n	n	n
C=C(C)CSc1nc2c(c(=O)[nH]c(=O)n2C)n1Cc1ccccc1	-4.82	n	n	n	n	82.9%	n	n	n
COC(=O)c1ccc(-c2ncc[nH]2)cc1	n	n	n	n	n	x	x	x	x
O=C(CSc1nc2c(oc3ccccc32)c(=O)n1CC1CCCO1)NCc1ccccc1 (stereo not drawn)	n	n	n	n	n	x	x	x	x
OCCC1CN(C/C=C/c2ccco2)CCN1Cc1ccccc1 (stereo not drawn)	-5.2	n	n	n	n	n	n	n	n
COC(=O)c1ccccc1NC(=O)CN1CCc2ccccc2C1	n	n	n	n	n	x	x	x	x
Cc1cc(C)cc(OC(=O)COc2ccccc2C)c1	n	n	n	n	n	x	x	x	x
CN(C)CCCN(C(=O)c1ccc(S(=O)(=O)N(C)C)cc1)c1nc2cc3c(cc2s1)OCO3	n	n	n	n	n	x	x	x	x
COc1ccc(CC(=O)N(C)C2CCCCC2)cc1S(=O)(=O)N1CCOCC1	-4.6	n	n	n	n	n	n	n	n
Cc1csc(SC(C)C(=O)NCC2CCCO2)n1 (stereo not drawn)	n	n	n	n	n	x	x	x	x
COC(=O)CNc1cc(S(=O)(=O)N2CCCCC2)ccc1Oc1ccc(C(=O)OC)cc1	n	n	n	n	n	x	x	x	x
CCCOc1ccc(CNC(=S)Nc2ccccc2)cc1Cl	-6.7	n	n	n	n	77%	n	n	n
C=CCn1c(Cc2cccs2)nnc1SCC(=O)NC1CC1	-8.8	n	n	n	n	n	n	n	n
CS(=O)(=O)N(Cc1ccc(Cl)cc1)c1ccc(C(=O)NCCC2=CCCCC2)cc1	-5.4	n	n	n	n	n	n	n	n
Cc1cc(N2CCCCC2)n2ncc(-c3ccc(Cl)cc3)c2n1	n	n	n	n	n	x	x	x	x
COc1ccccc1C1CCN(Cc2ccc(C)cc2)CC1	n	n	n	n	n	x	x	x	x
COc1cccc(Nc2nc(NCC3CCCO3)c3ccccc3n2)c1 (stereo not drawn)	-6.1	n	n	n	n	20%	n	n	n
C=CCn1c(SCC(=O)Nc2ccc(F)cc2)nnc1-c1cnccn1	n	n	n	n	n	x	x	x	x
C=CCNC(=O)c1ccc(-n2cccc2)cc1	-7.96	n	n	n	n	n	n	n	n
Cc1ccc(S(=O)(=O)NNC(=O)C(O)(c2ccccc2)c2ccccc2)cc1	n	n	n	n	n	x	x	x	x
Cc1ccc2nsnc2c1NC(=O)COc1ccccc1F	-6.1	n	n	n	n	83.5%	n	n	n
COc1ccc(Cl)cc1/C=C1/C(=O)ON=C1C	n	n	n	n	n	x	x	x	x
CCCc1cc(=O)n2[nH]c(NCc3cccs3)nc2n1	-10.5	n	n	n	n	n	n	n	n
Cc1ccccc1NC(=O)Cc1nc(CCl)cs1	-5.37	n	n	n	n	n	n	n	n
COc1cccc2cc(C(=O)C3=C(O)C(=O)N(c4cc(C)on4)C3c3cccs3)oc12 (stereo not drawn)	-5.08	n	n	n	n	n	n	n	n
SMILES	MrgX1 antag	MrgX1 ag	RGS4 block	MrgX1 PAM	RGS4 pot	MrgX1 antag conf	HEK293 Ca flux	HEK293 Ca counter	HEK293 Ca cntr2
COc1ccc(C(=O)Nc2nc(-c3cccs3)cs2)cc1	-7.6	n	n	n	n	n	n	n	n
Cn1c(=O)n(Cc2ccc(Br)cc2)c2ccccc21	-9.3	n	n	n	n	n	n	n	n
C#CCOc1c(Cl)cc(/C=C2/C(=O)ON=C2C)cc1OC	n	n	n	n	n	x	x	x	x
CC1CC1C(=O)N(C)CC(=O)Nc1cccc(F)c1 (stereo not drawn)	n	n	n	n	n	x	x	x	x
COc1ccc(C(=O)/C=C/c2ccc(OC)cc2OC)c(O)c1	n	n	n	n	n	x	x	x	x
Cc1ccc2c(c1)c(C1=c3ccccc3=NC1=O)c(O)n2C	n	n	n	n	n	x	x	x	x
COC(=O)c1ccccc1NC(=O)c1cc2sccc2n1C	-7.3	n	n	n	n	85%	n	n	n
Cc1ccc2[nH]c(=O)c(CN(CCN3CCOCC3)C(=O)Nc3ccc(F)cc3)cc2c1	-5.2	n	n	n	n	n	n	n	n
OC(CNC1CCCC1)COc1ccc(-c2ccccc2)cc1 (stereo not drawn)	n	n	n	n	n	x	x	x	x
CCOc1ccc(C(=O)Nc2c(C(=O)N3CCC(N4CCCCC4)CC3)oc3ccccc23)cc1	n	n	n	n	n	x	x	x	x
Cn1c(CCC(=O)OCC(=O)NCC(F)(F)F)nc(=O)c2ccccc21	-5.59	n	n	n	n	n	n	n	n
CCOC(=O)c1c(NC(=O)OC)sc(C(=O)N(CC)CC)c1C	-4.71	n	n	n	n	n	n	n	n
CCc1ccc(N2CC(C(=O)OCC(=O)c3c(N)n(CC(C)C)c(=O)n(C)c3=O)CC2=O)cc1 (stereo not drawn)	n	n	n	n	n	x	x	x	x
O=C(CSc1nnc(CNC(=O)c2ccccc2)o1)Nc1ccc2c(c1)OCCO2	-5.6	n	n	n	n	n	n	n	n
CCc1ccc(NC(=O)c2cnc(N3CCN(c4ccccn4)CC3)c3ccccc23)cc1	-7.1	n	n	n	-7.2	60%	n	n	n
COc1ccc(N=Cc2cc3c(cc2O)OC(N)=C(C#N)C3c2ccccc2)cc1 (stereo not drawn)	-5.93	n	n	n	n	n	n	n	n
CCN1CCN(C(=O)C2CCN(Cc3cc(Cl)ccc3O)CC2)CC1	-7.7	n	n	n	n	n	n	n	n
COc1cc([C@@H]2CC=C(C(=O)O)[C@H](c3ccc(Cl)cc3)N2S(=O)(=O)c2ccc(C)cc2)cc(OC)c1OC	n	n	x	n	x	x	x	x	x
